Each structure is given as a SMILES string. In brackets after ≈: the same amount, converted by molar mass. Activity calls are given as the source filed them. The calls are words filed in the database; no cut-off is given here. Some results are limits rather than exact numbers.

Assay [1] concerns SK-OV-3. In words: Cytotoxicity against human SKOV3 cells. It is filed as functional. Conditions: read-out: ED50 (the source's name).
Assay [2] has as its target T1, DNA topoisomerase 1 (Homo sapiens) (UniProt P11387).
T1 sequence (whole entry): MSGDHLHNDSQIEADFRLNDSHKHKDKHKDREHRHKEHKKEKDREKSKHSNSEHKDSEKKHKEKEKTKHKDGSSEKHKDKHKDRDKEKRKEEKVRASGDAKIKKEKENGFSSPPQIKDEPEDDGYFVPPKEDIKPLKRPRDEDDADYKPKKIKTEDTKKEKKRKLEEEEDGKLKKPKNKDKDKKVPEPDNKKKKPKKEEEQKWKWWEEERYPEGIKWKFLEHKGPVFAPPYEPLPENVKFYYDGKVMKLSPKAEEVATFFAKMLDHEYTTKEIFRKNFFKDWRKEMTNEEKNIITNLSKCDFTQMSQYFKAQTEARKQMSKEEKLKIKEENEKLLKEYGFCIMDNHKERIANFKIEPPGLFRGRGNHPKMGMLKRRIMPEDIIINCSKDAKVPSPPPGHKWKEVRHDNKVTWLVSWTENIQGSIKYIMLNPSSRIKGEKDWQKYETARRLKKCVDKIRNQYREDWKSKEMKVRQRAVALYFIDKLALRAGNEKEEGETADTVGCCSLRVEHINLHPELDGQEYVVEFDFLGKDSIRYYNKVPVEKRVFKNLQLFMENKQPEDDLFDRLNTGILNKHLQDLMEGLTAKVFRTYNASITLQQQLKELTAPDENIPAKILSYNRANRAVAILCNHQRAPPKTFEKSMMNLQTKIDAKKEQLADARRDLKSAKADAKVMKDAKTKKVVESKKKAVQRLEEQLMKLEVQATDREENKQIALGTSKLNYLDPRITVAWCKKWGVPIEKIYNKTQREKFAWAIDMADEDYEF
Nature of the assay: Inhibition of human DNA topoisomerase 1 assessed as effect on relaxation of superhelical plasmid.

Assay [3] deals with XF498. In words: Cytotoxicity against human XF498 cells. It is filed as functional. Particulars: read-out: ED50 (the source's name).
Assay [4] concerns Simian virus 40. In words: Inhibition of SV40 DNA replication in human HeLa cells at 800 uM. Particulars: Betapolyomavirus macacae, read-out: INH. It is filed as functional. Summed up: (§1)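 Cell-free SV40 replication using HeLa cytosolic extract, SV40 T-Ag (0.6 µg) and SV40 origin pUC DNA (0.3 µg). Buffer is 40 mM creatine phosphate-di-Tris pH 7.7, creatine kinase, 7 mM MgCl2, 0.5 mM DTT, 4 mM ATP, rNTPs, dNTPs and 25 µM [3H]dTTP. Incubated 90 min at 37 °C; acid-insoluble radioactivity measured. Products separated on 1% agarose gel and autoradiographed.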

Assay [5] has as its system Simian virus 40. Nature of the assay: Inhibition of SV40 DNA replication in human HeLa cells. In kind it is functional, organism-based. Conditions: Betapolyomavirus macacae. Summed up: as §1
Assay [6] concerns SK-MEL-2. Nature of the assay: Cytotoxicity against human SK-MEL-2 cells. It is filed as functional. Particulars: read-out: ED50 (the source's name).
Assay [7] deals with HCT-15. Nature of the assay: Cytotoxicity against human HCT-15 cells. Particulars: read-out: ED50 (the source's name). It is filed as functional.
Assay [8] concerns A549. Nature of the assay: Cytotoxicity against human A549 cells. It is filed as functional. Conditions: read-out: ED50 (the source's name).

As to `CCCCCCC(C)CCCCCCCCCOC[C@H](O)COC1[C@@H](O)[C@H](O)[C@@H](O)[C@@H]1O` (stereo partly drawn) [SACROTRIDE A], the EC50 in assay [1] is 9.5 mg/L (≈ 20.5 µM); in assay [3], 9.8 mg/L (≈ 21.2 µM); in assay [6], greater than 10 mg/L; in assay [7], 9.4 mg/L (≈ 20.3 µM); in assay [8] it was greater than 10 mg/L. Besides, the outcome in assay [2] was inactive. Moreover, the inhibition at 800 µM in assay [4] is greater than 90%. Further, in assay [5], the Activity entry was “Dose-dependent effect”.

(Values after ChEMBL document CHEMBL1141853, “A cyclitol derivative as a replication inhibitor from the marine sponge Petrosia sp” (1999).)
